# T cell HTS – T cell immune modulators affecting CD8 T cell-vesicle binding | 2C CD8+ T cell-vesicle binding, flow cytometry; stronger effect = lower value | response (vesicle binding), % at 7 µM | 330,000 tested, 0.068% active | AID 2052;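 active means response, share of CD8 T cells binding vesicles, and their 90th percentile fluorescence all below set limits, cut at about 80% in these data, passing the limit was not always enough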;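 further: values below 100% mean blocked vesicle binding to the CD8+ T cells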
#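 material = purified 2C TCR transgenic mouse naive CD8+ T cells | controls = Unloaded micro-vesicles (low), QL9 vesicles with 0.7% DMSO (high) | detection = cytometric PE anti-B7-1 and Alexa647 anti-CD8 signals after 1% paraformaldehyde fixation | incubation = binding step 1.5 h, 37 °C, antibody labelling 20 min, ice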
# ALR H2O2 inh – inhibitors of human sulfhydryl oxidase ALR; inhibition, % (concentration not given with the values); purified ALR, DTT oxidation, H2O2 HRP-luminol luminescence; AID 485317; 290,000 tested, 3.8% active;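 active means mean replicate inhibition above about 79%, with every replicate also reaching it, limit read from the data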
# Target sequence (P55789 whole entry, looked up): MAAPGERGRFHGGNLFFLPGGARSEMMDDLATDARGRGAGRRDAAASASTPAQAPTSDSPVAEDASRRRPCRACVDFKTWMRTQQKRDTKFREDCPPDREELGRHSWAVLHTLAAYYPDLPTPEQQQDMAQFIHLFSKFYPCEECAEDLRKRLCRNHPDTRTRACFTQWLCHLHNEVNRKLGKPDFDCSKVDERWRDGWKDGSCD
# Glyco luc inh – blocks N-linked glycosylation in D54 reporter cells | D54 ERlucT glycosylation luciferase reporter, 24 h; percent of 100 nM tunicamycin response | reporter increase, % at 12.5 µM | AID 588692 | 360,000 tested, 0.23% active;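 active means mean luciferase reporter signal, scaled so untreated is 0 and the glycosylation-blocking control 100, at or above a set limit in every replicate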;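 further: luciferase carries N-glycosylation sites so blocking glycosylation raises the light; 0% = median of neutral control wells and 100% = median of 100 nM tunicamycin wells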
# An asterisk follows results filed as active; i = inactive; ? = inconclusive; nt = no result shown. The sample as a whole holds a higher share of hits than the screen did.
SMILES,T cell HTS,ALR H2O2 inh,Glyco luc inh
COC(=O)CCN(C)CCC(=O)OC,638,96*,0
O=C(N1CCOCC1)N1CCN(c2ccc(F)cc2)CC1,403,35,1
CCN(CC)c1ccc(NC(=O)CN2C(=O)CC(C)(C)S(=O)(=O)c3ccccc32)c(C)c1,300,99*,-2
COC(=O)/C=C1/S/C(=N/NC(=O)c2ccc(OC)cc2)NC1=O,301,6,1
O=C(NCCN1CCCC1)c1ccc(Br)cc1,268,-17,-2
Cc1ccc(S(=O)(=O)N2CCC[C@H]2C(=O)NCc2ccccc2Cl)cc1,347,-24,-2
Cc1ccc(OCC(=O)NCCNC(=O)COc2ccc(C)cc2)cc1,224,-3,1
COc1ccc(-c2nn[nH]n2)cc1OC,566,12,1
COc1ccc(NC(=O)CSc2n[nH]c(=O)n2C2CC2)cc1Cl,nt,nt,1
CN(C)c1ccc(NC(=O)CSc2nnc(-c3cccs3)n2Cc2ccco2)cc1,504,99*,-1
CC(=O)Nc1ccc(NC(=O)CSc2nnc(NC(=O)Cc3ccc(F)cc3)s2)cc1,135,-7,1
CC(=O)c1c(C)[nH]c(C(=O)OCc2csc(CC(=O)Nc3ccccc3C)n2)c1C,276,-8,0
CCc1nc2ccc(C(=O)NCCN3CCOCC3)cn2c1N(CCC(C)C)CCN(C)C,nt,nt,-1
CCC(c1nnnn1Cc1ccc(OC)cc1)N1CCN(c2ccc(OC)cc2)CC1 (stereo not given),241,34,-2
Cc1ccc(NNC(N)=S)cc1Cl,252,99*,0
Oc1c(Cl)cc(Cl)cc1CNc1ccccn1,nt,nt,-1
CCn1c(C)c(C)c2cc(C(=O)NC3CCCCCC3)ccc21,200,?,-1
CN1c2ccccc2C(O)=C(C(=S)Nc2ccc(F)c(Cl)c2)S1(=O)=O,372,96*,1
N#CC1=C(Nc2ccccc2Cl)SC2(CCCC2)NC1=O,nt,nt,3
Cc1noc(C)c1C(=O)NCc1ccccc1F,180,4,1
CC(OC(=O)Cn1cnc2c1c(=O)n(C)c(=O)n2C)C(=O)N(C)c1ccccc1 (stereo not given),420,-10,3
COc1ccc2nc3cc(Cl)ccc3c(Nc3cc(CN4CCCC4)c(O)c(CN4CCCC4)c3)c2n1,562,99*,-17
COc1ccc(NC(=O)C=C(C)C)cc1Cl,220,6,-4
CCCCNC(=NCc1cccc(C(F)(F)F)c1)Nc1ccccc1,213,-5,-2
COc1cc(C2(c3ccc(O)c(OC)c3)C(=O)N(C)c3ccc(C)cc32)ccc1O,595,67,2
SMILES,T cell HTS,ALR H2O2 inh,Glyco luc inh
CCOc1ccc(C2C(C(=O)c3ccc(C)o3)=C(O)C(=O)N2c2nc(C)c(C(=O)OC)s2)cc1 (stereo not given),201,97*,2
CCN1CCN(C(=O)c2ccc3c(Cl)c4c(nc3c2)CCCC4)CC1,708,98*,-2
CCCCC(NC(=O)Cc1c(C)c2cc3c(-c4ccccc4)coc3c(C)c2oc1=O)C(=O)O (stereo not given),923,98*,1
O=C(NC1CCSc2ccccc21)c1cccc([N+](=O)[O-])c1 (stereo not given),201,-1,-2
Cc1ccc(S(=O)(=O)N(C)C[C@@H]2Oc3ccc(NC(=O)Nc4cccc5ccccc45)cc3C(=O)N([C@H](C)CO)C[C@H]2C)cc1,89,-3,-6
Cc1ccc(S(=O)(=O)CCC(=O)Oc2ccc(-c3nnco3)cc2)cc1,184,16,0
O=C(Nc1cccc(-c2ccc(F)cc2)c1)C1CCCN(C(=O)c2cscn2)C1 (stereo not given),364,-20,2
O=C(NCCCN1CCOCC1)C(=O)NCc1ccc(Cl)cc1,263,0,-2
Cc1cc(Cc2ccc(N)c(C)c2)ccc1N,352,81*,2
COc1ccc(-c2nc(NC(=O)Cn3cnnn3)sc2C)cc1,262,nt,-3
COC(=O)c1[nH]c2ccc(C)cc2c1NS(=O)(=O)c1ccc(F)cc1,519,79*,-1
COc1ccc(N2CCN(C(CNC(=O)c3ccco3)c3cccnc3)CC2)cc1 (stereo not given),208,89*,1
CC1(O)C(c2ccccc2)=Nc2ccccc21 (stereo not given),nt,nt,-3
O=C(O)C(c1ccccc1)C(O)C1CCCC1 (stereo not given),nt,nt,0
CCOC(=O)c1sc(CS(=O)(=O)c2ccc(Cl)cc2)nc1C,169,-12,-1
CCOC(=O)c1cc(-c2ccccc2)sc1NC(=O)c1cc(OC)c(OC)c(OC)c1,184,-1,-2
COc1cc(C=C2C(=O)c3ccccc3C2=O)ccc1O,278,60,2
CCN(CC)c1ccc(NC(=O)c2cccnc2)c(C)c1,650,96*,3
O=C(COC(=O)CN1C(=O)C2CC=CCC2C1=O)Nc1cccc([N+](=O)[O-])c1 (stereo not given),nt,nt,1
O=C(COc1ccc(S(=O)(=O)N2CCCC2)cc1[N+](=O)[O-])N1CCCC1,170,nt,3
COc1cc(/C=C2\SC(=S)N(CC(=O)O)C2=O)ccc1OC(=O)c1ccco1,265,99*,-4
CCSc1ncc(/C=N/Nc2ccccc2)n1C,438,99*,2
Cc1ccc2nsnc2c1NC(=O)Cc1ccc(Cl)cc1,321,-13,0
CC1Cc2cc(/C(O)=C3/C(=O)C(=O)N(CCCn4ccnc4)C3c3cccc([N+](=O)[O-])c3)ccc2O1 (stereo not given),425,74,2
O=C(Nc1cc(C(F)(F)F)cc(C(F)(F)F)c1)[C@H]1O[C@@H](n2ccc(=O)[nH]c2=O)[C@H](O)[C@@H]1O,nt,nt,4
SMILES,T cell HTS,ALR H2O2 inh,Glyco luc inh
O=C(c1cc(-c2ccc(O)cc2)on1)N1CCN(c2ccc(F)cc2)CC1,900,91*,-2
NNC(=O)CCN(Cc1ccco1)S(=O)(=O)c1ccc(Cl)cc1,522,-10,1
CCc1nc2ccc(C(=O)N3CCN(C(C)=O)CC3)cn2c1N(C)C(=O)c1cccc(OC)c1,nt,nt,1
CNc1nc(Nc2ccc(C(C)=O)cc2)nc(OC(C(F)(F)F)C(F)(F)F)n1,344,100*,-1
Cc1ccc(C)c2nc3sc(C(=O)O)cc3cc12,319,63,1
Cc1cccc(CSc2nc3ccccc3c(=O)n2C)c1,372,40,-4
CCCCCCCCCCCCCCC(O)C[N+](C)(CCO)CCO (stereo not given),nt,nt,-9
Nc1nnc(SCCOc2ccc(Br)cc2)s1,0.0*,-4,-1
COc1cccc(NC(=O)CSc2nnc(Cc3cccs3)n2-c2ccc(C)cc2)c1,392,-6,-1
Cc1oc(-c2cccs2)nc1CS(=O)CC(=O)NCc1ccc2c(c1)OCO2 (stereo not given),281,28,0
COc1ccc(S(=O)(=O)N(C)c2ccc(C(=O)NCC3CCCO3)cc2)cc1OC (stereo not given),157,-1,-2
N=C(N)c1ccc(/C=C/c2ccc(C(=N)N)cc2O)cc1,286,13,1
COC(=O)c1ccc(/C=C2\N=C(SC)SC2=O)cc1,113,99*,-1
Cc1cccc(-c2nc(CSCC(=O)NCCCN3CCOCC3)c(C)o2)c1,410,99*,-1
COc1ccc2nc(NC(=O)CSc3n[nH]c(N)n3)sc2c1,297,90*,3
Cc1ccc2c(c1)c1c(n2C)C(C(N)=O)CCC1 (stereo not given),328,3,2

# Screening data: PubChem BioAssay, several laboratories
